# Screening data: PubChem, Sanford-Burnham Center for Chemical Genomics
# The list is not random: actives were taken first. Their share in the collection is about 1.4%.
# APOBEC3A inh – human APOBEC3A DNA deaminase inhibition | AID 493011 | recombinant A3A, FAM/TAMRA ssDNA deamination fluorescence | inhibition, % at 20 µM | P31941 | hit rate 0.41% among 330,000;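 active means at least 40% inhibition at 20 µM here, with at most 30% in a related deaminase screen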;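 further: plate controls were A3A with DMSO for no effect and wells lacking A3A enzyme for full effect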
# Target sequence (P31941 whole entry, looked up): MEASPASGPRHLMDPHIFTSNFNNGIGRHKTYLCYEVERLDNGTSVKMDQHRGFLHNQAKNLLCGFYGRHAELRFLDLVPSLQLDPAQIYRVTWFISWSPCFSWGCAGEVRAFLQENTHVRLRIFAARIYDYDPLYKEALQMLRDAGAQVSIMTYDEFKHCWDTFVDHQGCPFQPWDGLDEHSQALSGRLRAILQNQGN
# A3G deaminase – APOBEC3G (human) deaminase inhibition. recombinant A3G, ssDNA deamination FAM/TAMRA fluorescence. inhibition, % at 20 µM. hit rate 0.28% among 330,000. AID 493012;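 active means inhibition of at least 40% at 20 µM, with no more than 30% in the related APOBEC3A deaminase screen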;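 further: plate controls were DMSO wells with A3G for no effect and wells lacking A3G enzyme for full effect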
# Target sequence (Q9HC16 whole entry, looked up): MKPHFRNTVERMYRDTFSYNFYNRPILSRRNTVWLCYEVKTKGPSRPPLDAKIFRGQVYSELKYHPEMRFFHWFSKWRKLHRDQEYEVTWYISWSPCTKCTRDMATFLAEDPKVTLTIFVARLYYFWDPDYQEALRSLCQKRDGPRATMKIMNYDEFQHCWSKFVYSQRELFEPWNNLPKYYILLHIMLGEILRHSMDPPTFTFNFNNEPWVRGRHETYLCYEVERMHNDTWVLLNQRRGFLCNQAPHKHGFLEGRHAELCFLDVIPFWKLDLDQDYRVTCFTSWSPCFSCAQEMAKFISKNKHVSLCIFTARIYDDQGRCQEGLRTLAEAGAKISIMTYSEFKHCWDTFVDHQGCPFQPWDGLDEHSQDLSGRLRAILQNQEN
# HKDC1 inhibitor – HKDC1 (human) hexokinase inhibition. Q2TB90. recombinant HKDC1, G6PDH/diaphorase resazurin coupled fluorescence. inhibition, % at 20 µM. hit rate 0.16% among 340,000. AID 493160;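 active means inhibition above about 35% when tested at 20 µM, limit read from the data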;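 further: plate controls were DMSO wells with enzyme for no effect and DMSO wells lacking enzyme for full effect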
#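 test system = in-house recombinant HK5 (HKDC1) enzyme | amount = HKDC1 at 5 µg/mL | control set = DMSO-enzyme wells negative, buffer-substituted wells positive | compound = one dose of 20 µM, 1% DMSO | schedule = reaction time 90 min, room temperature, protected from light | technique = resorufin fluorescence at 613 nm | reagent = glucose with 1 mM ATP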
# PfG6PD inh – PfG6PD (Plasmodium falciparum) enzyme inhibition; AID 504690; hit rate 0.78% among 350,000; PfGluPho enzyme, NADPH resazurin-diaphorase fluorescence; inhibition, % at 20 µM;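 active means inhibition reaching at least a set limit at 20 µM in the primary screen, cut at about 59% in these data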;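 further: 0% = DMSO wells with substrate and 100% = DMSO wells lacking glucose-6-phosphate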
# hiPSC survival – hiPSC single-cell survival enhancement. hit rate 0.044% among 360,000. AID 602274. ATPlite luminescence; 100% = ROCK inhibitor wells, 0% = DMSO. survival enhancement, % at 20 µM; in the data active means survival enhancement above about 18%;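 further: cells exposed to compounds for 16 hours before the ATP read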
# PfGluPho conf – PfG6PD inhibition, single-dose confirmed; recombinant PfGluPho, NADPH-diaphorase-resazurin fluorescence; hit rate 34% among 2,400; inhibition, % at 20 µM; AID 504753; shares compounds with PfG6PD inh;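 active means inhibition of at least 50% at 20 µM in any single replicate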;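 further: 0% = DMSO with substrate and 100% = DMSO lacking glucose-6-phosphate substrate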
# Diaphorase 10uM – diaphorase inhibition or oxidation at 10 uM NADPH; diaphorase-coupled resazurin reduction, fluorescence, NADPH 10 uM; inhibition, % at 20 µM; hit rate 39% among 820; shares compounds with PfG6PD inh; AID 504862;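 active means average inhibition reaching 50% or more with the compound at 20 µM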;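 further: resorufin red fluorescence formed as diaphorase reduces resazurin using NADPH; 0% = DMSO with enzyme and 100% = DMSO without enzyme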
# Diaph ctr 30uM – inhibits diaphorase or oxidizes, flagging false PfG6PD hits. shares compounds with PfG6PD inh. Diaphorase/resazurin coupled assay, resorufin fluorescence, 30 uM NADPH. inhibition, % at 20 µM. hit rate 29% among 820. AID 504863;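 active means inhibition averaging 50% or more, tested at 20 µM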;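 further: 0% = DMSO with enzyme and 100% = DMSO wells lacking diaphorase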
# The depositor's hits bear a star; · = not tested or not shown.
SMILES,APOBEC3A inh,A3G deaminase,HKDC1 inhibitor,PfG6PD inh,hiPSC survival,PfGluPho conf,others
CN(CC(=O)NC1CCN(Cc2ccccc2)CC1)S(=O)(=O)c1ccc(Br)s1,-4.2,-12.6,-6.2,-9.2,-0.3,·,
OC[C@@H]1CN(Cc2ccc(-c3ccccc3)cc2)C[C@H](n2cnc3c(NC4CC4)ncnc32)O1,·,·,·,·,2.5,·,
C=C(NC(=O)C(=C)NC(=O)c1csc(C2=NC3c4csc(n4)C4NC(=O)c5csc(n5)C([C@@](C)(O)C(C)O)NC(=O)C5CSC(=N5)/C(=C\C)NC(=O)C(C(C)O)NC(=O)c5csc(n5)[C@]3(CC2)NC(=O)C(C)NC(=O)C(=C)NC(=O)C(C)NC(=O)C(C(C)CC)NC2C=Cc3c(C(C)O)cc(nc3C2O)C(=O)OC4C)n1)C(N)=O (stereo partly drawn),-1.0,-2.0,·,·,·,·,
COc1cccc(NC(=O)C2CC2(c2cccc(OC)c2)c2cccc(OC)c2)c1 (stereo not drawn),3.0,-3.2,0.6,111.3*,-1.4,42.8,
Cc1ccc(/C=N/NC(=O)c2cccc(S(=O)(=O)Nc3ccccc3Cl)c2)s1,-1.8,-2.8,-8.6,93.8*,-0.4,79.7*,Diaphorase 10uM=76.3*;Diaph ctr 30uM=61.4*
COC1C=CC(CNC(=O)c2cc3c(=O)n4cccc(C)c4nc3n2C)(OC)O1 (stereo not drawn),5.1,-5.7,0.3,79.5*,-2.2,-7.0,
CCn1c(COC(=O)CNC(=O)c2cc(OC)c(OC)c(OC)c2)nc2cc(S(=O)(=O)N(C)C)ccc21,-1.3,-10.0,-0.6,-1.9,-0.3,·,
O=C(COc1cccc2ccccc12)N/N=C/c1ccc(Sc2nc3ccccc3s2)o1,-6.5,-10.1,6.0,26.7,-0.8,·,
COc1ccc([N+](=O)[O-])cc1/C=N/NC(=O)CNC(=O)C(c1ccccc1)c1ccccc1,1.9,-4.4,6.4,139.3*,-0.6,86.3*,Diaphorase 10uM=84.8*;Diaph ctr 30uM=80.4*
O=C(c1ccc2c(c1)N(Cc1ccccc1F)C(=O)c1ccccc1S2)N1CCOCC1,3.7,-0.8,0.8,69.1*,·,34.7,
Cc1cccc(S(=O)(=O)Nc2cc(Cl)ccc2N2CCOCC2)c1,-1.0,-5.9,-1.8,87.2*,-0.4,31.1,
O=C(O)CN1C(=O)C(=O)N(Cc2ccccc2F)C1=O,-2.9,-9.4,-3.3,13.1,-0.3,·,
CSc1ccccc1C(=O)Nc1ccccc1C(=O)NC(C)C,-4.3,-3.8,-3.9,-11.5,-0.1,·,
O=C(Cc1ccc(NS(=O)(=O)c2ccc(Cl)c(Cl)c2)cc1)NCCN1CCOCC1,0.7,1.9,-0.7,1.4,0.5,·,
CCN(CC)S(=O)(=O)c1ccc2c(c1)nc(SCC(=O)N1CCCCCC1)n2-c1ccc(OC)cc1,5.9,1.3,1.8,14.0,2.4,·,
O=C(Cc1cccc2ccccc12)N/N=C/c1ccc(Sc2nc3ccccc3s2)o1,-1.7,-3.7,4.9,74.2*,-1.5,5.8,
CC(c1ccon1)N(C)C(=O)c1ccc2nc(Cc3cccc(Cl)c3)oc2c1 (stereo not drawn),-2.4,-3.0,-2.8,-11.1,0.2,·,
N#Cc1cc([N+](=O)[O-])ccc1Oc1cccc(/C=N/NC(=O)c2cccc(Cl)c2)c1,0.1,-2.3,6.5,118.7*,1.3,62.3*,Diaphorase 10uM=60.0*;Diaph ctr 30uM=58.5*
COc1ccc([N+](=O)[O-])cc1/C=N/NC(=O)CNC(=O)c1cccc(F)c1,-2.4,-6.4,-11.1,70.0*,2.0,22.0,
Cc1onc(-c2ccccc2)c1C(=O)N/N=C/c1ccccc1OC(C)C,-4.3,4.1,5.8,117.4*,-0.5,85.1*,Diaphorase 10uM=75.8*;Diaph ctr 30uM=50.1*
COc1ccccc1Cn1c(/C=C/c2ccccc2)nc2ccccc21,2.7,-2.7,3.0,67.0*,-2.9,2.8,
CC(CCc1ccccc1)NC(=O)CN1CCN(c2ccc(O)cc2)CC1 (stereo not drawn),3.7,17.7,0.1,65.7*,0.5,2.7,
C/C(=N\NC(=O)c1cccc(N/N=C(\C)c2ccco2)c1)c1ccco1,·,·,7.7,18.2,-0.1,·,
O=C(c1ccc2ncsc2c1)N1CCCCC1,-2.7,2.4,-1.5,-1.4,0.0,·,
NC(=S)NNc1cc(Cl)cc(Cl)c1,1.6,4.0,-2.7,71.0*,-0.9,13.8,
SMILES,APOBEC3A inh,A3G deaminase,HKDC1 inhibitor,PfG6PD inh,hiPSC survival,PfGluPho conf,others
CCCCN1C(=O)C2ON(c3ccccc3C)C(c3ccco3)C2C1=O (stereo not drawn),-1.1,-3.5,2.7,72.6*,0.2,18.8,
Cc1ccc(NC(=S)NCc2ccccn2)cc1,-1.0,0.2,-10.4,-1.8,-3.3,·,
Cc1ccc(NC(=O)CN2C(=O)CNC2=O)cc1,-8.5,-4.6,-5.3,-10.5,-0.1,·,
COc1ccc(CNC(=O)COC(=O)c2ccc(F)c(S(=O)(=O)N3CCCCC3)c2)cc1OC,-4.7,-8.5,-8.0,-1.1,-0.4,·,
CCCCNC(=O)[C@H]1N2C(=O)c3c(ccc(OC)c3OC)C2SC1(C)C (stereo partly drawn),-1.8,-5.4,-4.3,-1.1,-0.4,·,
COc1ccccc1-n1c(=S)[nH]c2c(sc(=S)n2-c2ccccc2)c1=O,-2.5,-4.7,-5.5,63.1*,-0.5,12.4,
CC(C)(C)OC(=O)C[C@@H]1C/C=C\C[C@H](CC(=O)NCCO)C(=O)NC[C@H](c2ccccc2)OC1=O,-1.4,-3.0,-4.0,3.8,-2.1,·,
C=CCOc1c(Br)cc(/C=C2/C(=O)ON=C2C)cc1OC,-3.6,-6.8,5.6,22.3,-0.3,·,
COc1ccc(S(=O)(=O)N2CCCC(C(=O)NCc3ccco3)C2)cc1OC (stereo not drawn),-2.6,-3.7,-1.8,-12.2,0.3,·,
CCOC(=O)c1c2ccc(OCC(=O)NN)cc2n2ccccc12,-1.1,-4.4,17.1,47.0,-0.6,58.6*,Diaphorase 10uM=60.7*;Diaph ctr 30uM=37.7
Cc1c(/C=C/C(=O)c2ccc(C(C)C)cc2)cnn1C,0.4,-1.7,0.4,67.9*,-3.9,42.5,
COc1ccc(N2CC(O)=C(c3nc4ccccc4s3)C2=N)c(OC)c1,-1.0,-0.9,2.7,64.0*,1.6,42.5,
Cc1ccc(C(=O)Nc2scc(-c3ccccc3)c2C(=O)O)cc1,2.9,8.4,2.9,105.0*,-0.4,47.3,
Cc1ccc(NS(=O)(=O)c2ccccc2)c2c1CC(C)(C)O2,-3.9,-6.0,1.7,92.0*,1.5,64.8*,Diaphorase 10uM=54.2*;Diaph ctr 30uM=50.4*
COCCC(=O)N1CCC(Oc2ccc(C(=O)N3CCC[C@H]3CO)cc2)CC1,1.4,-0.4,5.6,-3.5,-0.5,·,
COc1ccc(C)cc1Nc1nc(-c2c[nH]c3ccccc23)cs1,-0.5,33.7,-3.6,60.1*,0.6,-8.3,
COc1ccccc1/C=N\NC(=O)c1c(C)nc2ccc(Cl)cn12,-6.3,-6.2,0.9,49.4,-0.5,23.4,
COc1ccc(/C=C2/CCCC(CN(C)C)C2=O)cc1 (stereo not drawn),·,·,15.1,44.4,-1.3,·,
CCOc1ccc(NC(=O)Nc2ccc3nsnc3c2)cc1,1.2,-3.3,-1.2,32.4,1.8,·,
Cc1ccc(S(=O)(=O)Nc2ccccc2N2CCOCC2)cc1,-0.3,-7.1,-7.3,61.8*,-0.3,39.2,
COc1ccccc1NS(=O)(=O)c1cc(C(=O)N2CCCC2)ccc1F,-4.0,-2.5,0.2,6.7,-0.4,·,
